Results taken from article PMC2834294 (Chemistry & biology, 2010).
Entries after “also recorded” stand apart in the source; their conditions may differ.

Key:
Type in all cases: cell-based
TRPML3 [1] = target: T1, TRPML3 (Homo sapiens, UniProt Q8TDD5); test: Fura-2 calcium imaging, HEK293 cells transiently expressing TRPML3; conditions: for ⊗F340/F380 (TRPML3): 10 µM compound, mean ±SEM (n≥3); for kinetics of intracellular calcium increase: TRPML3-transfected HEK293 cells
T1 sequence (Q8TDD5 1-553): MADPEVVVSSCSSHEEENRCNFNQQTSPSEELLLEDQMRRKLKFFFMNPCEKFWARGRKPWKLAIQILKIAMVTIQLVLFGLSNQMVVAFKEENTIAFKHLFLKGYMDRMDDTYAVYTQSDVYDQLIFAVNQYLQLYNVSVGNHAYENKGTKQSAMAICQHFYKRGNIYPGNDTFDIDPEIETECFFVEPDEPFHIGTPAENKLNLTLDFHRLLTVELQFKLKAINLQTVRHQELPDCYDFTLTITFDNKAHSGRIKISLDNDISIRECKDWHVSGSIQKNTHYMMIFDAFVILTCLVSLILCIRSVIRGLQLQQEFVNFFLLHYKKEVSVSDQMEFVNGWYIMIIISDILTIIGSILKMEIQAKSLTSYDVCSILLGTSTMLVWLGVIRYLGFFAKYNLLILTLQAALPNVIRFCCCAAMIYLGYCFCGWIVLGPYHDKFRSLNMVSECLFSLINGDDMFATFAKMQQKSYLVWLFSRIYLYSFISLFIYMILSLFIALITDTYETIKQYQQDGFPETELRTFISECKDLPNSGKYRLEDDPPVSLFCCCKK
In short: (§1)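 HEK293 cells were transiently transfected (Genejammer) with the human channel construct or YFP control and measured 24 h later. Cells on glass coverslips were loaded with 4 µM fura-2-AM in bath solution (mM: 138 NaCl, 6 KCl, 2 MgCl2, 2 CaCl2, 10 HEPES, 5.5 D-glucose; pH 7.4). Compounds were applied at 10 µM and the F340/F380 ratio recorded. Values are mean ± SEM, n≥3.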

danio rerio TRPN1 = danio rerio TRPN1 (Danio rerio, UniProt Q7T1G6); conditions: for Emax: HEK293, read-out: Max % Activation (Control)
Chain of danio rerio TRPN1 (Q7T1G6 1-1614): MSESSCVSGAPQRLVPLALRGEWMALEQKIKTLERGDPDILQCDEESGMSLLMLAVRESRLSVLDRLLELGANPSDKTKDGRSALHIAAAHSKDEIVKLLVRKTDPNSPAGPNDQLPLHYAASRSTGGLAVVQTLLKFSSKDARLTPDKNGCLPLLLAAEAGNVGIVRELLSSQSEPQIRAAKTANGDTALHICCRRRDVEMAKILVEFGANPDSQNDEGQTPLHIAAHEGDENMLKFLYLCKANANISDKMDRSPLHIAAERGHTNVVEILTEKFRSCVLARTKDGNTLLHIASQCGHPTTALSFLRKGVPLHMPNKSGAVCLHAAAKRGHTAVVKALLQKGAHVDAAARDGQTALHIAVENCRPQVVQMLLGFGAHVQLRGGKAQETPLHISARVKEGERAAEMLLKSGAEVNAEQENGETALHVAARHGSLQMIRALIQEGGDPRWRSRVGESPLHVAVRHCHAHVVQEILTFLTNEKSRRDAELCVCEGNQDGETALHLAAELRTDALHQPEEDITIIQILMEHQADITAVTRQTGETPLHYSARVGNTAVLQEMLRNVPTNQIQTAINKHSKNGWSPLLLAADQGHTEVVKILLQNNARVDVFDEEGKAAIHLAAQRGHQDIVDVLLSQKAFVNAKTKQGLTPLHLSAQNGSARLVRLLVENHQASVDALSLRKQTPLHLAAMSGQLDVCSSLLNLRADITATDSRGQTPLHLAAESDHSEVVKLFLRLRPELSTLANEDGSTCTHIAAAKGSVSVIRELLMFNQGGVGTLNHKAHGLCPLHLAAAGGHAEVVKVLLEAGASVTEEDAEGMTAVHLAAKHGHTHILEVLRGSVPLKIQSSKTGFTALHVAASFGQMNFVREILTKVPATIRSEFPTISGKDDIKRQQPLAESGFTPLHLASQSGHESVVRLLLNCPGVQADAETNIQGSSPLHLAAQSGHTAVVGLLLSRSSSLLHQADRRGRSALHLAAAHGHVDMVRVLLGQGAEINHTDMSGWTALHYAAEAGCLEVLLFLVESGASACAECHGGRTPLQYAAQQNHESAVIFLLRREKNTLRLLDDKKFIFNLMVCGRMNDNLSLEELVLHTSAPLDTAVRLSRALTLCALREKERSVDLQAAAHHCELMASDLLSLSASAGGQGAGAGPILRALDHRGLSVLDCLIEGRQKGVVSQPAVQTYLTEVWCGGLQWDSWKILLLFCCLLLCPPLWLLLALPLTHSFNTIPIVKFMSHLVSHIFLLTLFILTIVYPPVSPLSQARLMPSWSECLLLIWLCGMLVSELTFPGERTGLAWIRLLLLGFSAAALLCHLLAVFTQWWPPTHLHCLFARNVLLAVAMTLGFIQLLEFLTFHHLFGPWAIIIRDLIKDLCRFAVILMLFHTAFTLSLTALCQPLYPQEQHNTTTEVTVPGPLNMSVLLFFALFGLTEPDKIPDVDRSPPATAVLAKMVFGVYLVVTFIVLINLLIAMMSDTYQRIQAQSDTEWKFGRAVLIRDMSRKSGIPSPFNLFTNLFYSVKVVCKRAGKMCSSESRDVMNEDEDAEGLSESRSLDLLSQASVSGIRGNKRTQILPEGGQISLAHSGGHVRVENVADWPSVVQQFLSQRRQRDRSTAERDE
In short: (§2)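 HEK293 lines stably expressed YFP-fused human TRPML3 or zebrafish TRPN1 (G418 0.8 mg/ml, twice subcloned) and were plated at 1,500 cells/well for 23 h at 37 °C. After Fluo-8 loading (1 h 37 °C, 30 min RT), a 5 s basal read and 120 s post-addition read were taken. Max/basal ratios were normalized to DMSO and carbachol (87 µM).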

TRPML3 [2] = target: T1, TRPML3; test: Whole-cell patch-clamp with intracellular application; conditions: for response to intracellular application (infusion): whole-cell, −80 mV
TRPML3 [3] = target: T1, TRPML3; test: Whole-cell patch-clamp, HEK293 cells transiently transfected with TRPML3; conditions: for nA/pF (-80 mV) (TRPML3): current density at −80 mV, 10 µM in standard bath solution, mean ±SEM (n≥3); for average current density relative to constitutively active TRPML3 A419P: whole-cell, −80 mV
In short: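 Whole-cell patch clamp was done on HEK293 cells 24 h after transient transfection with human TRPML3 or YFP; constitutively active TRPML3(A419P) cells served as positive control. Bath solution (mM): 138 NaCl, 5.4 KCl, 2 MgCl2, 2 CaCl2, 10 HEPES, 10 d-glucose; pH 7.4. Pipette solution (mM): 140 CsCl, 10 HEPES, 3 ATP-Na, 1 BAPTA, 2 MgCl2; pH 7.2. Compounds at 10 µM were perfused. Capacitance-normalized current at −80 mV is reported as mean ± SEM, n≥3.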

TRPML3 [4] = target: T1, TRPML3; conditions: HEK293, read-out: Max % Activation (TRPML3)
In short: as §2

TRPML3 [5] = target: T1, TRPML3; test: Excised; conditions: patches held at −80 mV
TRPML1(NC) = TRPML1(NC) (Homo sapiens, UniProt Q9GZU1); test: Fura-2 calcium imaging, HEK293 cells expressing TRPML1; conditions: 10 µM, plasma membrane-localized TRPML1 variant
Chain of TRPML1(NC) (Q9GZU1 17-572 limits assumed): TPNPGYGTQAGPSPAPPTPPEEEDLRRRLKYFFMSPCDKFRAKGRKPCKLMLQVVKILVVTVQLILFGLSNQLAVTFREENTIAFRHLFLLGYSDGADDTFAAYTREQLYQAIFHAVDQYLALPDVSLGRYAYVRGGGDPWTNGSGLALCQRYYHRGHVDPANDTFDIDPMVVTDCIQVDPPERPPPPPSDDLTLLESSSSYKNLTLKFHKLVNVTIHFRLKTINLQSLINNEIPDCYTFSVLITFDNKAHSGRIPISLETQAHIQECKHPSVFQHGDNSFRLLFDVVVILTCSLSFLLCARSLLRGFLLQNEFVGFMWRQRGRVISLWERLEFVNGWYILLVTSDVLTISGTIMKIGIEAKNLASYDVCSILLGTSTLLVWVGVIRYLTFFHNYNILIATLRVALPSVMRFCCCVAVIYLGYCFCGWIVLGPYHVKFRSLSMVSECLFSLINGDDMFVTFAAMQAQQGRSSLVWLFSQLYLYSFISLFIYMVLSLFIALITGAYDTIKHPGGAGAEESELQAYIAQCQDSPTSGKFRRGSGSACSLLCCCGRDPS
In short: as §1

[6] = target: T2, TRPML3 coexpressed with TRPML1 (Homo sapiens, UniProt Q8TDD5); test: Calcium imaging, HEK293 cells coexpressing TRPML3 with TRPML1; conditions: 10 µM
T2 sequence (Q8TDD5 1-553): T1 sequence (Q8TDD5 1-553)
In short: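 Human TRPML3 and TRPML1 were transiently coexpressed in HEK293 cells (Genejammer) and imaged 24 h post-transfection. Cells on glass coverslips were loaded with 4 μM fura-2-AM in bath solution (mM: 138 NaCl, 6 KCl, 2 MgCl₂, 2 CaCl₂, 10 HEPES, 5.5 D-glucose, pH 7.4) and read on a monochromator imaging system. Test compound was 10 μM. Mean ± SEM, n≥3 independent experiments, 20–30 cells each.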

[7] = system: YFP-expressing HEK293 cells; test: Fura-2 calcium imaging, YFP-expressing HEK293 cells; conditions: mean ±SEM (n≥3)
In short: as §1

TRPML2 = target: T3, TRPML2 (Homo sapiens, UniProt Q8IZK6); test: Fura-2 calcium imaging, HEK293 cells expressing TRPML2; conditions: 10 µM
T3 sequence (Q8IZK6 1-566): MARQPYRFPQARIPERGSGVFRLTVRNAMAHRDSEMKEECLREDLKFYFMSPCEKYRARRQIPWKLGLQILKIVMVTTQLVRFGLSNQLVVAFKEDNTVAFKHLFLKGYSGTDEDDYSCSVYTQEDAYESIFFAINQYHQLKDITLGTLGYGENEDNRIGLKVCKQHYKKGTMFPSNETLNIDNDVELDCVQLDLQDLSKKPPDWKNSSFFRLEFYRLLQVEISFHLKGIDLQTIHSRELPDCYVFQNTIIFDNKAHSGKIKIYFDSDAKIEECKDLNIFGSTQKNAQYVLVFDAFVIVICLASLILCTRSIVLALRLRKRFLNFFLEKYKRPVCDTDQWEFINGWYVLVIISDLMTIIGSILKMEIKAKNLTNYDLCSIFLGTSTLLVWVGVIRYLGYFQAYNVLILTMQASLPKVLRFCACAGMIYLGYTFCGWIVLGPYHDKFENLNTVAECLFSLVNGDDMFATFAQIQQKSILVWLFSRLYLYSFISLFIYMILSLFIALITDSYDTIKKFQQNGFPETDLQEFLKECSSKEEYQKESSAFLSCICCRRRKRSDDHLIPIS
In short: as §1

⊗F340/F380 (TRPML3) (TRPML3 [1]) | EC50 (danio rerio TRPN1) [µM] | Emax (danio rerio TRPN1) [%] | nA/pF (-80 mV) (TRPML3) (TRPML3 [3]) [nA/pF] | Emax (TRPML3 [4]) [%] | TRPML3 activity in excised patches (TRPML3 [5]) | cell membrane permeability (TRPML3 [2]; inferred from intracellular infusion experiment) | response in HEK293 cells expressing TRPML2 (TRPML2) | intracellular calcium response in TRPML3-transfected cells (TRPML3 [1]) | TRPML3 activation in whole-cell patch-clamp (TRPML3 [3]; control compound) | SMILES | response to intracellular application (infusion) (TRPML3 [2]) | activation of mutant TRPML1(NC) isoform (TRPML1(NC)) | average current density relative to constitutively active TRPML3 A419P (TRPML3 [3]) | calcium imaging response when TRPML1 was coexpressed with TRPML3 [6] | ⊗F340/F380 (Control) [7] | kinetics of intracellular calcium increase (TRPML3 [1])
0.72 ±0.05 | > 29.9 | 8 ± 1 | −0.14 ±0.02 | 135 ± 20 |  |  |  |  |  | Cc1ccc(S(=O)(=O)n2nccc2-c2c(-c3ccc(Cl)cc3)noc2C)cc1 [SF-11, 3-(4-chlorophenyl)-5-methyl-4-[2-(4-methylphenyl)sulfonylpyrazol-3-yl]-1,2-oxazole] | elicited responses when applied intracellularly |  |  |  |  | 
1.00 ±0.07 | > 29.9 | 1 | −0.24 ±0.06 | 156 ± 16 | markedly increased TRPML3 activity | not cell permeable |  |  |  | O=S(=O)(Nc1ccccc1N1CCCCC1)c1ccc(Cl)s1 [SF-22, 5-chloro-N-(2-piperidin-1-ylphenyl)thiophene-2-sulfonamide] | did not elicit a response when infused into the cells | able to activate this channel; also recorded: can be activated by compound SF-22 | comparable to average current densities obtained from cells expressing the constitutively active varitint-waddler mutant isoform A419P | strong reduction of the calcium imaging responses |  | 
0.93 ±0.07 | > 29.9 | 1 ± 1 | −0.37 ±0.08 | 174 ± 1 | markedly increased TRPML3 activity |  |  |  |  | O=S(=O)(Nc1ccccc1N1CCOCC1)c1ccc(Cl)s1 [SF-23, 5-chloro-N-(2-morpholin-4-ylphenyl)thiophene-2-sulfonamide] |  |  | comparable to average current densities obtained from cells expressing the constitutively active varitint-waddler mutant isoform A419P | strong reduction of the calcium imaging responses | 0.005 ±0.005 | 
1.00 ±0.10 | > 29.9 | 2 ± 1 | −0.19 ±0.03 | 130 ± 20 |  |  |  |  |  | CCOc1ccc(S(=O)(=O)N2CCCCCC2)c2ccccc12 [SF-31, 1-(4-ethoxynaphthalen-1-yl)sulfonylazepane] |  |  | comparable to average current densities obtained from cells expressing the constitutively active varitint-waddler mutant isoform A419P |  | −0.011 ±0.001 | 
0.52 ±0.05 | > 29.9 | 2 ± 1 | −0.02 ±0.01 | 119 ± 5 |  |  |  |  |  | CCOc1ccc(S(=O)(=O)N2CCCCC2)c(C)c1C [SF-32, 1-(4-ethoxy-2,3-dimethylphenyl)sulfonylpiperidine] |  |  |  |  |  | 
0.65 ±0.10 | > 29.9 | 2 ± 1 | −0.06 ±0.02 | 119 ± 21 |  |  |  |  |  | CCCOc1cc(C)c(Cl)cc1S(=O)(=O)N(CC)CC [SF-33, 5-chloro-N,N-diethyl-4-methyl-2-propoxybenzenesulfonamide] |  |  |  |  |  | slowest kinetics
0.99 ±0.07 | > 29.9 | 12 ± 1 | −0.42 ±0.07 | 138 ± 12 |  |  | elicited responses |  |  | Cc1ccc(N2CCN(S(=O)(=O)N3CCCCC3)CC2)c(C)c1 [SF-41, 1-(2,4-dimethylphenyl)-4-piperidin-1-ylsulfonylpiperazine] |  |  | Stronger responses |  | 0.015 ±0.001 | much more rapid increase than the other compounds
0.56 ±0.03 | > 29.9 | 2 ± 1 | −0.07 ±0.01 | 102 ± 22 |  |  |  |  |  | COc1ccccc1C1CN=NC12CCCc1ccccc1C2=O (stereo not shown) [SF-61, 4-(2-methoxyphenyl)spiro[3,4-dihydropyrazole-5,8’-6,7-dihydro-5H-benzo[7]annulene]-9’-one] |  |  |  |  |  | 
0.62 ±0.05 | > 29.9 | 1 |  | 138 ± 21 |  |  | elicited responses |  |  | Cc1ccccc1S(=O)(=O)c1c(C)cc(C)n(C(C)C)c1=O [SF-81, 4,6-dimethyl-3-(2-methylphenyl)sulfonyl-1-propan-2 ylpyridin-2-one] |  |  | comparable to average current densities obtained from cells expressing the constitutively active varitint-waddler mutant isoform A419P |  |  | 
1.15 ±0.06 | > 29.9 | 6 | −0.33 ±0.10 | 151 ± 14 |  |  |  |  |  | CCOc1ccc(S(=O)(=O)NC(C)(C)C)cc1-c1nc(=O)c2c([nH]1)c(C(C)(C)C)nn2C [SN-1, N-tert-butyl-3-(3-tert-butyl-1-methyl-7-oxo-4H-pyrazolo[4,3-d]pyrimidin-5-yl)-4-ethoxybenzenesulfonamide] |  |  | comparable to average current densities obtained from cells expressing the constitutively active varitint-waddler mutant isoform A419P |  | 0.005 ±0.004 | 
 |  |  |  |  |  |  |  | did not elicit any responses | did not activate TRPML3 | CCCN(CCC)S(=O)(=O)c1ccc(C(=O)O)cc1 [probenicid, 4-(dipropylsulfamoyl)benzoic acid, reference compound] |  |  |  |  |  | 
